Active and inactive are the calls of the source. The rule behind the calls is not given here.
Tests used:
ZR-75-1 [1] = assay: Cytotoxicity against human ZR-75-1 cells assessed as inhibition of cell viability incubated for 72 hrs by MTS assay; assay type: functional, cell-based
Summary of the method: (§1)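 Untreated cells were seeded at 5,000 cells/well in 96-well plates and run as the control. They were exposed in triplicate for 72 h to graded doxorubicin, bleomycin, cisplatin, paclitaxel or methotrexate (nmol/L range). Viability was read by MTS assay and IC50 was calculated.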

T47D [2] = assay: Cytotoxicity against human T47D cells assessed as inhibition of cell viability incubated for 72 hrs by MTS assay; assay type: functional, cell-based; summary of the method: as §1
T47D [3] = assay: Induction of cell cycle arrest in human T47D cells at 5 umol/L preincubated for 24 hrs followed by extensive compound washout and subsequent culturing in compound-free media measured for 60 to 120 mins by immunofluorescence staining based analysis; assay type: functional; conditions: dose 5.0 µmol/L
Summary of the method: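 T-47D cells were treated at 37°C with 5 µmol/L for 24 h, washed extensively, then cultured in DMEM with 10% FBS for 30, 60 and 120 min. α- and γ-tubulin were detected by immunofluorescence with DAPI, imaged at 400×. The control was a 24 h preincubation with 5 µmol/L RO-3306. One of 2 experiments.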

[4] = molecular target: Macrophage-stimulating protein receptor (Homo sapiens, UniProt Q04912); assay: Inhibition of RON (unknown origin)
Macrophage-stimulating protein receptor, sequence (Q04912 25-304 limits assumed): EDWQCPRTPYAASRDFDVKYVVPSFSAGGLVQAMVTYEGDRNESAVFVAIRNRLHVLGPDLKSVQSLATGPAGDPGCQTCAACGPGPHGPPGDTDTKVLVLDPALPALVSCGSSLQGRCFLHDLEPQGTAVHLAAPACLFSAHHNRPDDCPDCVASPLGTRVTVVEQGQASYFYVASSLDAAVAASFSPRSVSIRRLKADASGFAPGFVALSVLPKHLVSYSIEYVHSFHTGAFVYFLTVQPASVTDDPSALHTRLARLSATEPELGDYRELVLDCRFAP
Macrophage-stimulating protein receptor, sequence (Q04912 310-1400 limits assumed): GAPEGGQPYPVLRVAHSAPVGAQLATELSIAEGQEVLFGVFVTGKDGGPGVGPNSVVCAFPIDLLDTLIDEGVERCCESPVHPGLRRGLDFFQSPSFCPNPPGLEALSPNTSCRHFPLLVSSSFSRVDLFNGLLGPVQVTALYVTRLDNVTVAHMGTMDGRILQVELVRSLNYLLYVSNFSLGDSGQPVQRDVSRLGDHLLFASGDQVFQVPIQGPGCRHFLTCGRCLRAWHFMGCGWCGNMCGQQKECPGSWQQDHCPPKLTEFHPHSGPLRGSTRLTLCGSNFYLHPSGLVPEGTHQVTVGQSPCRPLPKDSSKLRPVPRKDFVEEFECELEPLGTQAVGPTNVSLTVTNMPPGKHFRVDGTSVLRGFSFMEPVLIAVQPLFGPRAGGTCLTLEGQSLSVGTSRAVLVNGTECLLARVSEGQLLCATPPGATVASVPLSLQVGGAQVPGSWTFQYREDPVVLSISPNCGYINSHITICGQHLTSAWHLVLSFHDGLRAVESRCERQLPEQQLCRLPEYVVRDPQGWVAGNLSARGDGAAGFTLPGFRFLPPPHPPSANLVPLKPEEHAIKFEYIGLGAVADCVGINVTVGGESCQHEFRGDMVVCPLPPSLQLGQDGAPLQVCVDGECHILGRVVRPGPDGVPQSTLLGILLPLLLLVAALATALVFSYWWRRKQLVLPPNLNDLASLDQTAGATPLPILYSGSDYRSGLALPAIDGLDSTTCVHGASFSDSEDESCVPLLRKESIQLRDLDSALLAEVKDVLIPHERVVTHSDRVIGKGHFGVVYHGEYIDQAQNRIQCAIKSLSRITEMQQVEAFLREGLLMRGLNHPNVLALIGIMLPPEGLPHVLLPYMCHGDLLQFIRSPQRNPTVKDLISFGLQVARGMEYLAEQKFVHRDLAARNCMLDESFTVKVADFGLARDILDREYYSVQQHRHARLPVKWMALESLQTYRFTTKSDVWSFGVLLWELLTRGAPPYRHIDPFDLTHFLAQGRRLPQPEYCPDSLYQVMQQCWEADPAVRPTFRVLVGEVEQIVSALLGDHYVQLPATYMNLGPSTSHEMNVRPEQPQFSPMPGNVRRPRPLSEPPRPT

T47D [5] = assay: Induction of polyploidy in human T47D cells at 5 uM incubated for 72 hrs by microscopic analysis; assay type: functional, cell-based
Summary of the method: (§2)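 Cells stained with Hema-3 and photographed under a light microscope with CCD camera. Polyploid cells scored as percent of the population.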

MCF7 = assay: Induction of polyploidy in human MCF7 cells at 5 uM incubated for 72 hrs by microscopic analysis; assay type: functional, cell-based; summary of the method: as §2
ZR-75-1 [6] = assay: Induction of polyploidy in human ZR-75-1 cells at 5 uM incubated for 72 hrs by microscopic analysis; assay type: functional, cell-based; summary of the method: as §2
[7] = molecular target: Hepatocyte growth factor receptor (Homo sapiens, UniProt P08581); assay: Inhibition of MET (unknown origin)
Hepatocyte growth factor receptor, sequence (P08581 whole entry): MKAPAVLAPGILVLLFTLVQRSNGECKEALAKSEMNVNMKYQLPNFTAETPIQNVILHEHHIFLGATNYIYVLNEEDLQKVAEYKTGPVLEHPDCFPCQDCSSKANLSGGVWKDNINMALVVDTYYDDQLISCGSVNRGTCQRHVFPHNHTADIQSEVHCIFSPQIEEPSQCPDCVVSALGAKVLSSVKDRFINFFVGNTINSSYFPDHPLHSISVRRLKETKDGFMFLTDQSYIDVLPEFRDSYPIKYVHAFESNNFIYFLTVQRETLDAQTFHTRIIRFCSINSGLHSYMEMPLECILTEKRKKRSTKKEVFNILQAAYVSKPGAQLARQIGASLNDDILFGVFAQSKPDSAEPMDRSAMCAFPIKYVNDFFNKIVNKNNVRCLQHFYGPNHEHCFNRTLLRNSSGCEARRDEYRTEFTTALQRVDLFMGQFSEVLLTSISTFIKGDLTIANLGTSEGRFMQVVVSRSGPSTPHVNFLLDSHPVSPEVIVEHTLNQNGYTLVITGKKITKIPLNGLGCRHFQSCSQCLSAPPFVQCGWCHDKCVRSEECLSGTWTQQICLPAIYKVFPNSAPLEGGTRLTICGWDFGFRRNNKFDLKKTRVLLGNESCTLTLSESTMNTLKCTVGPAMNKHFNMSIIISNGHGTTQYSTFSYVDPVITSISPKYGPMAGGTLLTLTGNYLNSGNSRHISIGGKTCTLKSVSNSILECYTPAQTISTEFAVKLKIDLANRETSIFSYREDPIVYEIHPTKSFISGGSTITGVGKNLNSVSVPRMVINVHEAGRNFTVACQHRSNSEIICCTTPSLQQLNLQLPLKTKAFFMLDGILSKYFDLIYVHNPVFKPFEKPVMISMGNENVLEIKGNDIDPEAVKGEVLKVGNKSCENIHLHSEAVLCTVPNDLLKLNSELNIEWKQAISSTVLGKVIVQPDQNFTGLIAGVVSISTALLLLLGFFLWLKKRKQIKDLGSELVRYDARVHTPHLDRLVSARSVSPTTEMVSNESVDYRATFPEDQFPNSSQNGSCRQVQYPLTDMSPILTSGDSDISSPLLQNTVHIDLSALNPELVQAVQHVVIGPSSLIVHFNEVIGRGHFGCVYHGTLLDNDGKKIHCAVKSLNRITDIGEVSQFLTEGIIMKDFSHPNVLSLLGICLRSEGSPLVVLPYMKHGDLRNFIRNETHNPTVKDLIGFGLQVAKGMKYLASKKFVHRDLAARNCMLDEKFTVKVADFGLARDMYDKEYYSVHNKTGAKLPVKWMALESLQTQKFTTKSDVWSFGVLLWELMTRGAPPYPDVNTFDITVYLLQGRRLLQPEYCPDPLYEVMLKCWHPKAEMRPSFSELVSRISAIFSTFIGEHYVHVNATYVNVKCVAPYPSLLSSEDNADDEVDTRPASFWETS

COc1cccc2c1C(=O)c1c(O)c3c(c(O)c1C2=O)C[C@@](O)(C(=O)CO)C[C@@H]3O[C@H]1C[C@H](N)[C@H](O)[C@H](C)O1 [DOXORUBICIN]
IC50 (ZR-75-1 [1]; Homo sapiens, ZR-75-1, 72 h): 453 nM | IC50 (T47D [2]; Homo sapiens, T47D, 72 h): 264 nM

BLEOMYCIN
IC50 (ZR-75-1 [1]; zr-75-1): 165 nM | IC50 (T47D [2]; t47d): 129 nM

CN(Cc1cnc2nc(N)nc(N)c2n1)c1ccc(C(=O)N[C@@H](CCC(=O)O)C(=O)O)cc1 [METHOTREXATE]
IC50 (ZR-75-1 [1]; Homo sapiens, ZR-75-1, 72 h): 66 nM | IC50 (T47D [2]; Homo sapiens, T47D, 72 h): 64.4 nM

O=C1N=C(NCc2cccs2)S/C1=C\c1ccc2ncccc2c1
Activity (T47D [3]): inactive

CC(=O)O[C@H]1C(=O)[C@@]2(C)[C@H]([C@H](OC(=O)c3ccccc3)[C@]3(O)C[C@H](OC(=O)[C@H](O)[C@@H](NC(=O)c4ccccc4)c4ccccc4)C(C)=C1C3(C)C)[C@]1(OC(C)=O)CO[C@@H]1C[C@@H]2O [PACLITAXEL]
IC50 (ZR-75-1 [1]; Homo sapiens, ZR-75-1, 72 h): 6.2 nM | IC50 (T47D [2]; Homo sapiens, T47D, 72 h): 4 nM

COc1ccc2c(Oc3ccc(NC(=O)c4c(C)n(CC(C)(C)O)n(-c5ccccc5)c4=O)cc3F)ccnc2c1
IC50 [4]: 9 nM | Activity (T47D [5]): inactive | Activity (MCF7): inactive | Activity (ZR-75-1 [6]): inactive | IC50 [7]: 4 nM

Cc1[nH]c(/C=C2\C(=O)Nc3ccc(S(=O)(=O)Cc4c(Cl)cccc4Cl)cc32)c(C)c1C(=O)N1CCC[C@@H]1CN1CCCC1
Activity (T47D [5]): inactive | Activity (MCF7): inactive | Activity (ZR-75-1 [6]): inactive

Reference: ChEMBL document CHEMBL5653613 (Mol Cancer Ther, 2013)
